This passage reports IC50 results from ChEMBL document CHEMBL1140356, “Developing microcolin A analogs as biological probes” (Bioorg Med Chem Lett, 2005).

Assay [1] deals with P388. Kind of assay: Cytotoxicity against P-388 cell line (mouse T-cell leukemia cells). The format is functional, cell-based. Put shortly:
(§1)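 Growth-inhibition assay on cultured cells, reported as IC50. […] used primary mouse lymphocytes, either PMA/ionomycin-stimulated or in a mixed lymphocyte reaction. C2C12 are nontransformed mouse myoblasts. BAE are primary bovine aortic endothelial cells.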

Assay [2] relates to EL4. Put plainly: Cytotoxicity against mouse thymoma cells (EL-4 cell lines). It counts as functional, cell-based. Put shortly: as §1
In the next assay the test system is Jurkat. Put plainly: Cytotoxicity against Jurkat cell line (human T-cell leukemia cells). It counts as functional, cell-based. Put shortly:
as §1

Assay [3] is described as follows: Cytotoxicity against C2C12 cell line (mouse myoblast cells). The format is functional, cell-based. Put shortly: as §1
Assay [4] is described as follows: Cytotoxicity against BAE cell line (bovine aortic endothelial cells). The format is functional, cell-based. The following applies: Bos taurus. Put shortly:
as §1

Assay [5] can be described thus: Cytotoxicity against mouse PMA ionomycin-stimulated lymphocytes. The format is functional. Put shortly:
as §1

Another assay is filed under the species Mus musculus. Kind of assay: Cytotoxicity against mouse mixed lymphocyte reaction. The format is functional. Put shortly:
as §1

The next assay concerns N1E-115. Kind of assay: Cytotoxicity against N1E-115 cell line (mouse neuroblastoma cells). The format is functional, cell-based. Put shortly:
as §1

Assay [6] concerns EL4. Put plainly: Cytotoxicity against EL-4 cell line (mouse thymoma). It counts as functional, cell-based. Put shortly: (§2)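 Cell proliferation inhibition measured in cultured cells; value reported as IC50.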
In assay [7] the test system is P388. Put plainly: Cytotoxicity against P-388 cell line (mouse T-cell leukemia). The format is functional, cell-based. Put shortly: as §2
Assay [8] deals with EL4. Put plainly: Cytotoxicity against EL-4 cell line (mouse thymoma cells). The format is functional, cell-based. Put shortly:
as §1

On to `CCCCCCCC(=O)N(C)[C@@H](CC(C)C)C(=O)N[C@H](C(=O)N(C)[C@H](C(=O)N1C[C@@H](O)C[C@H]1C(=O)N1C(=O)C=C[C@@H]1C)C(C)C)C(C)OC(C)=O` (some centres undefined), for which the IC50 in the assay on P388 [1] was found to be 66.7 nM; with EL4 [2] it was 45.6 nM; with Jurkat, 39.4 nM; in assay [3], 43.4 nM; in assay [4], 36.7 nM; in [5], 30.3 nM. Moreover, the IC50 in the assay filed under Mus musculus came out at 32.8 nM; in the assay on N1E-115, 35.9 nM.

As to `CC(=O)OC(C)[C@H](NC(=O)[C@H](CC(C)C)N(C)C(=O)CCOCCOCCOCCOCCNC(=O)CCCC[C@@H]1SC[C@@H]2NC(=O)N[C@@H]21)C(=O)N(C)[C@H](C(=O)N1C[C@@H](O)C[C@H]1C(=O)N1C(=O)C=C[C@@H]1C)C(C)C` (some centres undefined), the concentration for half-maximal inhibition (IC50) in the assay on EL4 [6] and in the assay on P388 [7] was 10000 nM each time.

On to `CCCCCCCC(=O)N(C)[C@@H](CC(C)C)C(=O)N[C@H](C(=O)N(C)[C@H](C(=O)N1C[C@@H](O)C[C@H]1C(=O)N1C(=O)C=C[C@H]1C)C(C)C)C(C)OC(C)=O` (some centres undefined), for which the IC50 in the assay with P388 [1] amounted to 7000 nM; in the assay with EL4 [8], 6000 nM.

Regarding `CCCCCCCC(=O)N(C)[C@@H](CC(C)C)C(=O)N[C@H](C(=O)N(C)[C@H](C(=O)N1CCC[C@H]1C(=O)N1C(=O)C=C[C@@H]1C)C(C)C)C(C)OC(C)=O` (some centres undefined), the IC50 came out at 5000 nM with P388 [1] and 6000 nM in the assay with EL4 [8].
